# Key:
# Staphylococcus aureus = assay: Antibacterial activity against Staphylococcus aureus ATCC 29213 after 24 to 96 hrs by twofold serial dilution method; type: functional
# Summary of the method: (§1)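 Strains kept at -70 °C, grown at 30 °C on blood agar and suspended in physiological saline to OD 0.1 at 595 nm. The suspension was diluted 10× and 2 µL added to 100 µL nutrient broth with yeast extract. Peptides came from an ethanol stock (4 g/L), were diluted in water and twofold diluted in broth (64 to 1 mg/L). Plates were incubated at 30 °C for 24–96 h. MIC was the lowest concentration inhibiting growth.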
# [1] = system: Staphylococcus epidermidis; assay: Antibacterial activity against Staphylococcus epidermidis ATCC 12228 after 24 to 96 hrs by twofold serial dilution method; type: functional; summary of the method: as §1
# Enterococcus faecalis = assay: Antibacterial activity against Enterococcus faecalis ATCC 29212 after 24 to 96 hrs by twofold serial dilution method; type: functional; summary of the method: as §1
# Escherichia coli = assay: Antibacterial activity against Escherichia coli ATCC 25922 after 24 to 96 hrs by twofold serial dilution method; type: functional; summary of the method: as §1
# Pseudomonas aeruginosa = assay: Antibacterial activity against Pseudomonas aeruginosa ATCC 27853 after 24 to 96 hrs by twofold serial dilution method; type: functional; summary of the method: as §1
# Bacillus cereus = assay: Antibacterial activity against Bacillus cereus ATCC 11778 after 24 to 96 hrs by twofold serial dilution method; type: functional; summary of the method: as §1
# [2] = Solubility in 30% DMSO; type: physicochemical
# [3] = system: erythrocyte (Homo sapiens); assay: Cytotoxicity against human erythrocytes assessed as induction of hemolysis at 10 uL after 4 hrs
Structure (SMILES),MIC (Staphylococcus aureus) [µg/mL],MIC [1] [µg/mL],MIC (Enterococcus faecalis) [µg/mL],MIC (Escherichia coli) [µg/mL],MIC (Pseudomonas aeruginosa) [µg/mL],MIC (Bacillus cereus) [µg/mL],solubility [2],Activity [3]
CC(C)C[C@@H]1NC(=O)[C@H](CCCN)NC(=O)[C@H](C(C)C)NC(=O)[C@@H]2O[C@H](CNC(=O)[C@H](CC(N)=O)NC(=O)[C@H](Cc3ccccc3)NC(=O)[C@H](Cc3c[nH]c4ccccc34)NC(=O)[C@@H]3CCCN3C(=O)[C@@H](Cc3ccc(O)cc3)NC1=O)[C@@H](OCc1ccccc1)[C@@H]2O,> 64,32,> 64,> 64,> 64,64,Insoluble,Toxic
CC(C)C[C@@H]1NC(=O)[C@H](CCCN)NC(=O)[C@H](C(C)C)NC(=O)[C@H](Cc2c[nH]c3ccccc23)NC(=O)[C@@H](CC(=O)O)NC(=O)[C@H](CC(N)=O)NC(=O)[C@H](Cc2ccccc2)NC(=O)[C@H](Cc2c[nH]c3ccccc23)NC(=O)[C@@H]2CCCN2C(=O)[C@@H](Cc2ccc(O)cc2)NC1=O,> 64,> 64,> 64,> 64,> 64,> 64,,
CC(C)C[C@@H]1NC(=O)[C@H](CCCN)NC(=O)[C@H](C(C)C)NC(=O)[C@@H]2O[C@H](CNC(=O)[C@H](CC(N)=O)NC(=O)[C@@H](Cc3ccccc3)NC(=O)[C@H](Cc3c[nH]c4ccccc34)NC(=O)[C@@H]3CCCN3C(=O)[C@@H](Cc3ccc(O)cc3)NC1=O)[C@@H](OCc1ccccc1)[C@@H]2O,> 64,> 64,> 64,> 64,> 64,> 64,Insoluble,Non-toxic
CC(C)C[C@@H]1NC(=O)[C@H](CCCN)NC(=O)[C@H](C(C)C)NC(=O)[C@H](Cc2c[nH]c3ccccc23)NC(=O)[C@H](CC(=O)O)NC(=O)[C@@H]2O[C@H](CNC(=O)[C@H](Cc3c[nH]c4ccccc34)NC(=O)[C@@H]3CCCN3C(=O)[C@@H](Cc3ccc(O)cc3)NC1=O)[C@@H](OCc1ccccc1)[C@@H]2O,> 64,> 64,> 64,> 64,> 64,> 64,,Non-toxic
CC(C)C[C@@H]1NC(=O)[C@H](CCCN)NC(=O)[C@H](C(C)C)NC(=O)[C@H](Cc2c[nH]c3ccccc23)NC(=O)[C@H](CC(=O)O)NC(=O)[C@H](CC(N)=O)NC(=O)[C@@H](Cc2ccccc2)NC(=O)[C@H](Cc2c[nH]c3ccccc23)NC(=O)[C@@H]2O[C@H](CNC1=O)[C@@H](OCc1ccccc1)[C@@H]2O,> 64,> 64,> 64,> 64,> 64,> 64,Insoluble,Non-toxic
CC(C)C[C@@H]1NC(=O)[C@H](CCCN)NC(=O)[C@H](C(C)C)NC(=O)[C@H](Cc2c[nH]c3ccccc23)NC(=O)[C@H](CC(=O)O)NC(=O)[C@H](CC(N)=O)NC(=O)[C@@H](Cc2ccccc2)NC(=O)[C@H](Cc2c[nH]c3ccccc23)NC(=O)[C@@H]2CCCN2C(=O)[C@@H](Cc2ccc(O)cc2)NC1=O [LOLOATIN C],8,8,8,> 64,> 64,8,,Toxic
CC(C)C[C@@H]1NC(=O)[C@H](CCCN)NC(=O)[C@H](C(C)C)NC(=O)[C@H](Cc2c[nH]c3ccccc23)NC(=O)[C@H](CC(=O)O)NC(=O)[C@H](CC(N)=O)NC(=O)[C@H](Cc2ccccc2)NC(=O)[C@H](Cc2c[nH]c3ccccc23)NC(=O)[C@@H]2CCCN2C(=O)[C@@H](Cc2ccc(O)cc2)NC1=O,64,32,> 64,> 64,> 64,32,Insoluble,Toxic

# From ChEMBL document CHEMBL1152548, “Structural and biological evaluation of some loloatin C analogues” (Bioorg Med Chem, 2009)
